Consider two molecules from ChEMBL document CHEMBL2424563, “Semisynthesis of mallotus B from rottlerin: evaluation of cytotoxicity and apoptosis-inducing activity” (J Nat Prod, 2013).

Active and inactive are the calls of the source. No cut-off for these calls is given here. Bounds are passed on as bounds.

One assay has as its system PC-3. Briefly: Cytotoxicity against human PC3 cells after 48 hrs by MTT assay. The class given is functional, cell-based. Conditions: PC-3, 48 h. In short, it runs like this: (§1)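 Cell lines from NCI, grown in RPMI1640 or MEM with 10% heat-inactivated FBS at 37 °C under 5% CO2. Seeded at 6000 cells/well overnight, then exposed to 1, 10, 30, 50 and 100 μM for 48 h. MTT (2.5 mg/mL) added for 3 h, formazan dissolved in DMSO, OD read at 540 nm (ref 620 nm). Growth taken as treated vs untreated absorbance, giving IC50.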
A general note: Formazan colour is commonly taken as a measure of viable cells.

Assay [1] has as its system HL-60. The assay can be described thus: Cytotoxicity against human HL60 cells after 48 hrs by MTT assay. Conditions: HL-60, 48 h. The class given is functional, cell-based. In short, it runs like this:
as §1

Another assay deals with MIA PaCa-2. Briefly: Cytotoxicity against human MIAPaCa2 cells after 48 hrs by MTT assay. The class given is functional, cell-based. Conditions: MIA PaCa-2, 48 h. The method in brief: as §1
The next assay deals with COLO 205. Briefly: Cytotoxicity against human COLO205 cells after 48 hrs by MTT assay. Format: functional, cell-based. Conditions: COLO 205, 48 h. In short, it runs like this: as §1
For the next assay, the system named is HepG2. Briefly: Cytotoxicity against human HepG2 cells after 48 hrs by MTT assay. Conditions: HepG2, 48 h. Format: functional, cell-based. The method in brief:
as §1

Assay [2] concerns HL-60. The assay can be described thus: Cell cycle arrest in human HL60 cells assessed as accumulation at G2 phase at 40 uM after 24 hrs by propidium iodide staining-based FACS flow cytometric analysis (reference value: 1%). The class given is functional. In short, it runs like this: (§2)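 HL-60 cells seeded at 0.44 × 10^6/mL and exposed to 10, 20, 30 or 40 μM for 24 h. Cells were pelleted at 400g, washed in ice-cold PBS and fixed overnight in ice-cold 70% ethanol at 4 °C. They were treated with RNase (0.2 mg/mL) for 1 h at 37 °C, then stained with PI (10 μg/mL) for 30 min in the dark. Flow cytometry collected 10 000 events (FL2-A vs FL2-W). Sub-G0, G1, S and G2 fractions were fitted by modelling software.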
(A flow cytometer gives signals particle by particle.)

The subject of assay [3] is HL-60. Briefly: Cell cycle arrest in human HL60 cells assessed as accumulation at S phase at 40 uM after 24 hrs by propidium iodide staining-based FACS flow cytometric analysis (reference value: 54%). The class given is functional. In short, it runs like this:
as §2

Assay [4] concerns HL-60. The assay can be described thus: Cell cycle arrest in human HL60 cells assessed as accumulation at G1 phase at 40 uM after 24 hrs by propidium iodide staining-based FACS flow cytometric analysis (reference value: 45%). The class given is functional. In short, it runs like this: as §2
Assay [5] relates to HL-60. The assay can be described thus: Cell cycle arrest in human HL60 cells assessed as accumulation at G2 phase at 30 uM after 24 hrs by propidium iodide staining-based FACS flow cytometric analysis (reference value: 1%). Format: functional. In short, it runs like this:
as §2

Assay [6] relates to HL-60. The assay can be described thus: Cell cycle arrest in human HL60 cells assessed as accumulation at sub-G0 phase at 40 uM after 24 hrs by propidium iodide staining-based FACS flow cytometric analysis (reference value: 3%). Format: functional. The method in brief:
as §2

The test system of assay [7] is HL-60. The assay can be described thus: Cell cycle arrest in human HL60 cells assessed as accumulation at S phase at 30 uM after 24 hrs by propidium iodide staining-based FACS flow cytometric analysis (reference value: 54%). The class given is functional. In short, it runs like this:
as §2

Assay [8] has as its system HL-60. The assay can be described thus: Cell cycle arrest in human HL60 cells assessed as accumulation at G1 phase at 30 uM after 24 hrs by propidium iodide staining-based FACS flow cytometric analysis (reference value: 45%). Format: functional. The method in brief: as §2
Assay [9] deals with HL-60. The assay can be described thus: Cell cycle arrest in human HL60 cells assessed as accumulation at sub-G0 phase at 30 uM after 24 hrs by propidium iodide staining-based FACS flow cytometric analysis (reference value: 3%). The class given is functional. In short, it runs like this: as §2
Assay [10] concerns HL-60. Briefly: Cell cycle arrest in human HL60 cells assessed as accumulation at G2 phase at 20 uM after 24 hrs by propidium iodide staining-based FACS flow cytometric analysis (reference value: 1%). Format: functional. In short, it runs like this:
as §2

Assay [11] concerns HL-60. Briefly: Cell cycle arrest in human HL60 cells assessed as accumulation at S phase at 20 uM after 24 hrs by propidium iodide staining-based FACS flow cytometric analysis (reference value: 54%). The class given is functional. The method in brief:
as §2

In assay [12] the test system is HL-60. The assay can be described thus: Cell cycle arrest in human HL60 cells assessed as accumulation at G1 phase at 20 uM after 24 hrs by propidium iodide staining-based FACS flow cytometric analysis (reference value: 45%). The class given is functional. In short, it runs like this:
as §2

For assay [13], the system named is HL-60. The assay can be described thus: Cell cycle arrest in human HL60 cells assessed as accumulation at sub-G0 phase at 20 uM after 24 hrs by propidium iodide staining-based FACS flow cytometric analysis (reference value: 3%). Format: functional. In short, it runs like this: as §2
Assay [14] relates to HL-60. The assay can be described thus: Cell cycle arrest in human HL60 cells assessed as accumulation at G2 phase at 10 uM after 24 hrs by propidium iodide staining-based FACS flow cytometric analysis (reference value: 1%). The class given is functional. The method in brief:
as §2

Assay [15] relates to HL-60. The assay can be described thus: Cell cycle arrest in human HL60 cells assessed as accumulation at S phase at 10 uM after 24 hrs by propidium iodide staining-based FACS flow cytometric analysis (reference value: 54%). The class given is functional. The method in brief:
as §2

In assay [16] the test system is HL-60. Briefly: Cell cycle arrest in human HL60 cells assessed as accumulation at G1 phase at 10 uM after 24 hrs by propidium iodide staining-based FACS flow cytometric analysis (reference value: 45%). Format: functional. In short, it runs like this:
as §2

Assay [17] concerns HL-60. Briefly: Cell cycle arrest in human HL60 cells assessed as accumulation at sub-G0 phase at 10 uM after 24 hrs by propidium iodide staining-based FACS flow cytometric analysis (reference value: 3%). Format: functional. The method in brief: as §2
The subject of assay [18] is HL-60. The assay can be described thus: Induction of apoptosis in human HL60 cells assessed as formation of scattered apoptotic bodies at 20 to 40 uM after 24 hrs by fluorescence microscopic analysis. Format: functional, cell-based. In short, it runs like this:
(§3)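 After 24 h exposure, HL-60 cells were pelleted at 400g, washed twice in PBS and fixed in cold acetic acid–methanol (1:3) for 3 h on ice. They were spread on slides and dried overnight at room temperature. Staining used Hoechst 33258 (5 μg/mL in 0.45 M disodium phosphate/0.01 M citric acid/0.05% Tween 20) for 30 min at room temperature. Slides were mounted in PBS–glycerol and viewed by fluorescence microscopy at 30× for condensed nuclei and apoptotic bodies.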

The test system of assay [19] is HL-60. Briefly: Induction of apoptosis in human HL60 cells assessed as nuclear condensation at 20 to 40 uM after 24 hrs by fluorescence microscopic analysis. Format: functional, cell-based. The method in brief:
as §3

In assay [20] the test system is HL-60. Briefly: Induction of apoptosis in human HL60 cells assessed as shrinkage of cell size at 20 to 40 uM after 24 hrs by fluorescence microscopic analysis. Format: functional, cell-based. The method in brief: as §3
For assay [21], the system named is HL-60. The assay can be described thus: Induction of apoptosis in human HL60 cells assessed as cell wall deformation at 20 to 40 uM after 24 hrs by fluorescence microscopic analysis. Format: functional, cell-based. The method in brief: as §3
Assay [22] deals with HL-60. Briefly: Induction of apoptosis in human HL60 cells assessed as vesicle formation at 10 to 40 uM after 24 hrs by phase contrast microscopic analysis. The class given is functional, cell-based. In short, it runs like this: (§4)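 HL-60 cells were exposed to the test concentrations for 24 h. Unstained cells were then photographed under phase-contrast microscopy to assess cellular morphology.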

For assay [23], the system named is HL-60. Briefly: Induction of apoptosis in human HL60 cells assessed as blebbing of cell wall at 10 to 40 uM after 24 hrs by phase contrast microscopic analysis. The class given is functional, cell-based. In short, it runs like this:
as §4

For assay [24], the system named is HL-60. Briefly: Induction of mitochondrial membrane potential loss in human HL60 cells at 40 uM after 24 hrs by rhodamine-123 staining-based FACS flow cytometric analysis (reference value: 5%). Format: functional.
Assay [25] has as its system HL-60. The assay can be described thus: Induction of mitochondrial membrane potential loss in human HL60 cells at 30 uM after 24 hrs by rhodamine-123 staining-based FACS flow cytometric analysis (reference value: 5%). The class given is functional.
The test system of assay [26] is HL-60. The assay can be described thus: Induction of mitochondrial membrane potential loss in human HL60 cells at 20 uM after 24 hrs by rhodamine-123 staining-based FACS flow cytometric analysis (reference value: 5%). Format: functional.
Assay [27] relates to HL-60. The assay can be described thus: Induction of mitochondrial membrane potential loss in human HL60 cells at 10 uM after 24 hrs by rhodamine-123 staining-based FACS flow cytometric analysis (reference value: 5%). Format: functional.

Regarding `CC[C@@]1(O)C(=O)OCc2c1cc1n(c2=O)Cc2cc3ccccc3nc2-1` [CAMPTOTHECIN], the IC50 amounted to 1200 nM in the assay with PC-3; 60 nM in the assay on HL-60 [1]; 190 nM in the assay on MIA PaCa-2; 50 nM with COLO 205; 200 nM in the assay on HepG2.

Consider `CC(=O)c1c(O)c(C)c(O)c(Cc2c(O)c(CC=C(C)C)c(O)c3c2O[C@H](c2ccccc2)CC3=O)c1O`, for which the Activity in the assay with HL-60 [2] is listed as 18%; in the assay with HL-60 [3], 22%; in the assay with HL-60 [4], 60%; in the assay on HL-60 [5], 7%; with HL-60 [6], 55%; in the assay on HL-60 [7], 16%. Besides, the Activity in the assay on HL-60 [8] amounted to 77%; in the assay with HL-60 [9] it was 29%; in the assay on HL-60 [10], 4%; with HL-60 [11], 18%; in the assay on HL-60 [12], 78%; in the assay with HL-60 [13], 26%. The Activity is 5% in the assay with HL-60 [14]; 20% in the assay with HL-60 [15]; 75% in the assay with HL-60 [16]; 14% with HL-60 [17]; 43% with HL-60 [24]; 25% with HL-60 [25]. Further, the Activity in the assay with HL-60 [26] was 12%; in the assay with HL-60 [27], 6%. For the same molecule, the IC50 is above 20000 nM in the assay with PC-3; 16000 nM in the assay on HL-60 [1]; 9000 nM with MIA PaCa-2; above 20000 nM in the assay on COLO 205; above 20000 nM in the assay on HepG2. Besides, the result in the assay with HL-60 [18], with HL-60 [19], in the assay on HL-60 [20], with HL-60 [21], with HL-60 [22] and in the assay on HL-60 [23] was Active.

In general, IC50 refers to the midpoint of a concentration-inhibition curve. A lower IC50 goes with higher potency.
